From ChEMBL document CHEMBL1135893, “Synthesis and mode of action of hydrophobic derivatives of the glycopeptide antibiotic eremomycin and des-(N-methyl-D-leucyl)eremomycin against glycopeptide-sensitive and -resistant bacteria” (J Med Chem, 2002) come the findings set out here.

The test system of assay [1] is Staphylococcus haemolyticus. In words: Antibacterial activity evaluated as minimum inhibitory concentration against 602 Staphylococcus haemolyticus. Details: unit not given beside the values.
For assay [2], the system named is Enterococcus faecalis. Nature of the assay: Antibacterial activity evaluated as minimum inhibitory concentration against 560 Enterococcus faecalis (GRE). Type of assay: functional. In short, it runs like this: (§1)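 Broth microdilution in Mueller Hinton broth per NCCLS procedure; repeat results usually identical, always within 2-fold. GISA strains 3797 (HIP-5836 New Jersey) and 3798 (HIP-5827 Michigan); 533 S. epidermidis and 602 S. haemolyticus are clinical isolates; vancomycin-resistant enterococci have confirmed genotype.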

The test system of assay [3] is Staphylococcus aureus. In words: Antibacterial activity evaluated as minimum inhibitory concentration against 3797 Staphylococcus aureus (GISA). Type of assay: functional. On the set-up: unit not given beside the values. In a few lines: as §1
Assay [4] deals with Staphylococcus aureus. In words: Antibacterial activity evaluated as minimum inhibitory concentration against 3798 Staphylococcus aureus (GISA). Type of assay: functional. Details: unit not given beside the values. In short, it runs like this:
as §1

The test system of assay [5] is Enterococcus faecium. Nature of the assay: Antibacterial activity evaluated as minimum inhibitory concentration against 568 Enterococcus faecium (GSE). It counts as functional. In a few lines: as §1
Assay [6] deals with Staphylococcus epidermidis. Nature of the assay: Antibacterial activity evaluated as minimum inhibitory concentration against 533 Staphylococcus epidermidis. Type of assay: functional. In short, it runs like this:
as §1

Assay [7] deals with Enterococcus faecium. In words: Antibacterial activity evaluated as minimum inhibitory concentration against 569 Enterococcus faecium (GRE). Type of assay: functional. In a few lines:
as §1

The test system of assay [8] is Nucleic Acid. In words: Inhibition of the peptidoglycan synthesis in the absence of dipeptide bonding using UDP-MurNAc-pentapeptide. It counts as nucleic-acid assay. In a few lines:
(§2)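 Peptidoglycan synthesis run on filter plates with E. coli OV58 (pTA9) membranes, UDP-MurNAc-pentapeptide or UDP-MurNAc-tetrapeptide plus UDP-N-acetyl-[14C]-D-glucosamine as substrates; radiolabel incorporation into peptidoglycan measured. IC50 from at least six drug concentrations in duplicate, fitted by four-parameter logistic nonlinear regression.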

In assay [9] the test system is Enterococcus faecalis. Nature of the assay: Antibacterial activity evaluated as minimum inhibitory concentration against 559 Enterococcus faecalis (GSE). It counts as functional. On the set-up: unit not given beside the values. In a few lines:
as §1

Assay [10] concerns Nucleic Acid. Nature of the assay: Inhibition of the peptidoglycan synthesis in the absence of dipeptide bonding using UDP-MurNAc-tetrapeptide. It counts as nucleic-acid assay. In a few lines: as §2
Assay [11] relates to Nucleic Acid. Nature of the assay: Ratio UDP-MurNAc-tetrapeptide to UDP-MurNAc-Pentapeptide. It counts as nucleic-acid assay.

For orientation: IC50 means the concentration at which inhibition is half-maximal. For the molecule `CCCCCCCCCCNC(=O)[C@H]1NC(=O)[C@H]2NC(=O)[C@H](NC(=O)[C@@H]3NC(=O)[C@H](CC(N)=O)NC(=O)[C@H](NC(=O)[C@@H](CC(C)C)NC)[C@H](O)c4ccc(c(Cl)c4)Oc4cc3cc(c4O[C@@H]3O[C@@H](CO)[C@H](O)[C@@H](O)[C@@H]3O[C@H]3C[C@@](C)(N)[C@@H](O)[C@@H](C)O3)Oc3cccc(c3)[C@H]2O[C@H]2C[C@@](C)(N)[C@@H](O)[C@@H](C)O2)c2ccc(O)c(c2)-c2c(O)cc(O)cc21`, the MIC was found to be 0.13 in assay [1]; 4 with Enterococcus faecalis [2]; 4 against Staphylococcus aureus [3]; 4 against Staphylococcus aureus [4]; 0.5 against Enterococcus faecium [5]; 0.13 in assay [6]. The figures for the MIC against Enterococcus faecium [7] and in the assay on Enterococcus faecalis [9] were 2 and 1, respectively. Further, the values for the IC50 with Nucleic Acid [8] and in the assay with Nucleic Acid [10] were 1.3 µM and 6.4 µM, respectively. Also, in the assay with Nucleic Acid [11], the Ratio stood at 5.
For the molecule `C[C@H]1O[C@@H](O[C@@H]2[C@H](Oc3c4cc5cc3Oc3ccc(cc3Cl)[C@@H](O)[C@@H](N)C(=O)N[C@@H](CC(N)=O)C(=O)N[C@H]5C(=O)N[C@H]3C(=O)N[C@H](C(=O)N[C@H](C(=O)O)c5cc(O)cc(O)c5-c5cc3ccc5O)[C@H](O[C@H]3C[C@@](C)(N)[C@@H](O)[C@@H](C)O3)c3cccc(c3)O4)O[C@@H](CO)[C@H](O)[C@H]2O)C[C@@](C)(NCc2ccc(-c3ccc(Cl)cc3)cc2)[C@H]1O`, the MIC came out at 4 in assay [1]; 8 with Enterococcus faecalis [2]; 8 against Staphylococcus aureus [3]; 8 with Staphylococcus aureus [4]; 4 in the assay with Enterococcus faecium [5]; 4 in [6]. In addition, the MIC with Enterococcus faecium [7] is on record as 8; with Enterococcus faecalis [9], 4. Also, the IC50 in the assay on Nucleic Acid [8] stood at 7.7 µM; with Nucleic Acid [10], 9.2 µM. In addition, the Ratio in the assay with Nucleic Acid [11] worked out at 1.2.
For `CCCCCCCCCCN[C@]1(C)C[C@H](O[C@@H]2[C@H](Oc3c4cc5cc3Oc3ccc(cc3Cl)[C@@H](O)[C@@H](NC(=O)[C@@H](CC(C)C)NC)C(=O)N[C@@H](CC(N)=O)C(=O)N[C@H]5C(=O)N[C@H]3C(=O)N[C@H](C(=O)N[C@H](C(=O)O)c5cc(O)cc(O)c5-c5cc3ccc5O)[C@H](O[C@H]3C[C@@](C)(N)[C@@H](O)[C@@H](C)O3)c3cccc(c3)O4)O[C@@H](CO)[C@H](O)[C@H]2O)O[C@H](C)[C@@H]1O`, the MIC in [1] was 0.5; against Enterococcus faecalis [2], 8; in the assay on Staphylococcus aureus [3] it was 4; against Staphylococcus aureus [4], 4; in the assay on Enterococcus faecium [5], 0.5; in assay [6], 0.5. Further, the MIC in the assay on Enterococcus faecium [7] turned out to be 4; against Enterococcus faecalis [9], 0.5. Also, the half-maximal inhibitory concentration (IC50) in the assay on Nucleic Acid [8] is 1.8 µM; with Nucleic Acid [10], 13.3 µM. Besides, in the assay on Nucleic Acid [11], the Ratio came to 7.3.
